This note sets out measurements from ChEMBL document CHEMBL1127855, “Antitumor agents. 144. New gamma-lactone ring-modified arylamino etoposide analogs as inhibitors of human DNA topoisomerase II” (1994).

Bounds are passed on as bounds.

In test [1] the target is DNA topoisomerase II (Homo sapiens) (UniProt P11388+Q02880). The test can be described thus: Inhibition of human DNA topoisomerase II activity. The test is classed as protein assay. A digest of the protocol:
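Each compound was tested in triplicate at 5, 10, 25, 50 and 100 µM. ID50 was set from the degree of inhibition seen at these concentrations.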

A further test deals with Nucleic Acid. Kind of test: Percent of cellular protein-DNA complex formation at concentration of 20 uM. Type of test: functional. The following applies: Homo sapiens.
The test system of the next test is KB. The test can be described thus: Cytotoxicity against KB-ATCC cell lines after a 3-day incubation. The test is classed as functional. Particulars: Homo sapiens, 72 h, read-out: ID50 (the source's name). A digest of the protocol: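 KB-ATCC cells were incubated with compound for 3 days. The read-out was cell number, and ID50 was taken as the concentration giving a 50% reduction.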

Molecule `COc1cc([C@@H]2c3cc4c(cc3[C@@H](Nc3ccc(F)cc3)[C@H]3COC[C@H]23)OCO4)cc(OC)c1O` displayed an ID50 in test [1] of 50 µM. The Complex formation with Nucleic Acid was found to be 125%. In addition, the IC50 in the test with KB came to 4.1 µM.

In the case of `COc1cc([C@@H]2c3cc4c(cc3[C@@H](Nc3ccc(F)cc3)[C@H]3COC(=O)[C@H]23)OCO4)cc(OC)c1O`, in the test with Nucleic Acid, the Complex formation was 213%. Moreover, in the test on KB, the IC50 came out at 0.24 µM.

In test [1], `COc1cc([C@@H]2c3cc4c(cc3[C@@H](Nc3ccccc3)[C@H]3COC[C@H]23)OCO4)cc(OC)c1O` registered an ID50 of 50 µM. For the same molecule, in the test on Nucleic Acid, the Complex formation was 139%. For the same molecule, in the test on KB, the IC50 worked out at 2.6 µM.

`COc1cc([C@@H]2c3cc4c(cc3[C@@H](O[C@@H]3O[C@@H]5CO[C@@H](C)O[C@H]5[C@H](O)[C@H]3O)[C@H]3COC(=O)[C@H]23)OCO4)cc(OC)c1O` [ETOPOSIDE]: the Complex formation in the test with Nucleic Acid amounted to 100%. For the same molecule, the IC50 with KB was determined as 0.2 µM.

The molecule `COc1cc([C@@H]2c3cc4c(cc3[C@@H](Nc3ccccc3)[C@H]3CO[C@@H](OC)[C@H]23)OCO4)cc(OC)c1O` had an ID50 in test [1] of 100 µM. For the same molecule, in the test on Nucleic Acid, the Complex formation is 96%. For the same molecule, the IC50 in the test with KB was 5.5 µM.

Take `COc1cc([C@@H]2c3cc4c(cc3[C@@H](Nc3ccc(F)cc3)[C@H]3CO[C@@H](OC)[C@H]23)OCO4)cc(OC)c1O`: the ID50 in test [1] was more than 100 µM. The molecule further came in with a Complex formation in the test on Nucleic Acid of 66%. Also, the IC50 with KB was 5.5 µM.

On to `COc1cc([C@@H]2c3cc4c(cc3[C@@H](Nc3ccc(F)cc3)[C@H]3CO[C@@H](O)[C@H]23)OCO4)cc(OC)c1O`, for which the ID50 in test [1] stood at 50 µM. The Complex formation with Nucleic Acid was found to be 87%. Moreover, the IC50 with KB was found to be 2.2 µM.
